Experimental data published in ChEMBL document CHEMBL3627611, “Carbonic anhydrase inhibitors: Design, synthesis, kinetic, docking and molecular dynamics analysis of novel glycine and phenylalanine sulfonamide derivatives” (Bioorg Med Chem, 2015).
The source made the active and inactive calls. No cut-off for these calls is given here.

Legend:
[1] = molecular target: T1, Carbonic anhydrase 1 (Homo sapiens, UniProt P00915); experiment: Competitive inhibition of cytosolic carbonic anhydrase 1 esterase activity isolated from human erythrocytes in presence of 4-nitrophenylacetate
Procedure, shortened: (§1)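 Esterase activity followed at 348 nm as 4-nitrophenylacetate (3 mM stock) converts to 4-nitrophenylate, 3 min at 25 °C, in 0.05 M Tris–SO4 pH 7.4. Blank without enzyme; uninhibited control = 100%. Several inhibitor concentrations, each in triplicate; KI from activity-versus-[inhibitor] plots via Cheng–Prusoff.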
Target sequence in this assay (P00915 2-261 limits assumed): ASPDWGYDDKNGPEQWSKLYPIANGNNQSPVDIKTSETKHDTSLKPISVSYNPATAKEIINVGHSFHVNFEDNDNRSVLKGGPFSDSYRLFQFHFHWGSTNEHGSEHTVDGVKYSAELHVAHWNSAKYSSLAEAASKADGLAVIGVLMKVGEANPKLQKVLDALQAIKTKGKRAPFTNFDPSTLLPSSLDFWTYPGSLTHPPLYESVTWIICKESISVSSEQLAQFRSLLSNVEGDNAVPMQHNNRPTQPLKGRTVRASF

[2] = molecular target: Carbonic anhydrase 2 (Homo sapiens, UniProt P00918); experiment: Inhibition of cytosolic carbonic anhydrase 2 esterase activity isolated from human erythrocytes using 4-nitrophenylacetate as substrate measured over 3 mins by spectrophotometric analysis
[3] = molecular target: T1, Carbonic anhydrase 1; experiment: Inhibition of cytosolic carbonic anhydrase 1 esterase activity isolated from human erythrocytes using 4-nitrophenylacetate as substrate measured over 3 mins by spectrophotometric analysis; procedure, shortened: as §1
Target sequence in this assay (P00915 whole entry): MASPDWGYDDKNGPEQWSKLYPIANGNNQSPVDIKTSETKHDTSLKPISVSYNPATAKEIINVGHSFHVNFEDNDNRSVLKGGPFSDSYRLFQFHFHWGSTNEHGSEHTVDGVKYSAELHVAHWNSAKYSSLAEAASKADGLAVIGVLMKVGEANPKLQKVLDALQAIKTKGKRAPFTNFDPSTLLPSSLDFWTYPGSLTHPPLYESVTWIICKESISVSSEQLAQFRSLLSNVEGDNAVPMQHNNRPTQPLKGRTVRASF

Question: With COC(=O)CNS(=O)(=O)c1ccc(C)cc1 as the compound, how does the inhibition [1] read?
Answer: Active

Question: What about the Ki [2] of the same compound?
Answer: 56.4 µM

Question: What about the Ki [3] of the same compound?
Answer: 106 µM

Question: What does the source list for Cc1ccc(S(=O)(=O)NCC(=O)OCc2ccccc2)cc1?
Answer: inhibition [1]: Active; Ki [3]: 29.6 µM

Question: How did the inhibition [1] turn out when Cc1ccc(S(=O)(=O)NCC(=O)O)cc1 was run?
Answer: Active

Question: And the Ki [2]?
Answer: 144 µM

Question: And the Ki [3]?
Answer: 120 µM

Question: Cc1ccc(S(=O)(=O)N[C@@H](Cc2ccccc2)C(=O)N2CCCCC2)cc1 was tested. Which inhibition [1] did it give?
Answer: Active

Question: What about the Ki [3] of the same compound?
Answer: 100 µM

Question: Which results are given for COC(=O)[C@H](Cc1ccccc1)NS(=O)(=O)c1ccc(C)cc1?
Answer: inhibition [1]: Active; Ki [3]: 63.7 µM

Question: With Cc1ccc(S(=O)(=O)N[C@@H](Cc2ccccc2)C(=O)O)cc1 as the compound, how does the inhibition [1] read?
Answer: Active

Question: And the Ki [2]?
Answer: 104 µM

Question: And the Ki [3]?
Answer: 315 µM

Question: With Cc1ccc(S(=O)(=O)NCC(=O)N2CCCCC2)cc1 as the compound, how does the Ki [2] read?
Answer: 19.3 µM

Question: How did the inhibition [1] turn out when Cc1ccc(S(=O)(=O)N[C@@H](Cc2ccccc2)C(=O)OCc2ccccc2)cc1 was run?
Answer: Active

Question: And the Ki [3]?
Answer: 14.7 µM
